Experimental data published in article PMC8583780 (ChemMedChem, 2020).
Entries after “also recorded” stand apart in the source; their conditions may differ.

What was measured:
[1] = system: scopolamine-induced cognitive deficit in mice; assay: Step-through passive avoidance; type: in vivo; conditions: scopolamine 1 mg/kg, drug 10 mg/kg i.p.
Method in brief: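 Mice receive scopolamine 1 mg/kg in saline by i.p. injection 30 min before training, then test compound (10 mg/kg) or vehicle 20 min before training. During training, entry into the dark compartment delivers an electric shock. The read-out is the latency to enter the dark compartment.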

human cathepsin B = human cathepsin B (Homo sapiens, UniProt P07858); assay: Cathepsin B inhibition assay; type: biochemical; conditions: for inhibition at 1 µM: read-out: CatB % Inhibition at 1 μM; for CatB % Inhibition at 1 μM: 1 μM compound, three replicates
human cathepsin K = target: T1, human cathepsin K (Homo sapiens, UniProt P43235); assay: Cathepsin K inhibition assay; type: biochemical; conditions: for inhibition at 1 µM: read-out: CatK % Inhibition at 1 μM; for CatK % Inhibition at 1 μM: 1 μM compound, three replicates
T1 sequence (P43235 115-329): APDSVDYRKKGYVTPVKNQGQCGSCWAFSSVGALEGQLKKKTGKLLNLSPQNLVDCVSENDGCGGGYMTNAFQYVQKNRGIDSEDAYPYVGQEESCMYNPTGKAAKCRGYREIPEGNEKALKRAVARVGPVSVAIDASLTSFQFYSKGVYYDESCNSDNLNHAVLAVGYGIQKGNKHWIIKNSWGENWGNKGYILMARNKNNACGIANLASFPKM

human calpain-1 = target: T2, human calpain-1 (Homo sapiens, UniProt P07384); assay: Calpain-1 inhibition assay; type: biochemical; conditions: for inhibition at 1 µM: read-out: Calpain-1 % Inhibition at 1 μM; for Calpain-1 % Inhibition at 1 μM: 1 μM compound, three replicates, errors estimated <10%
T2 sequence (P07384 1-714): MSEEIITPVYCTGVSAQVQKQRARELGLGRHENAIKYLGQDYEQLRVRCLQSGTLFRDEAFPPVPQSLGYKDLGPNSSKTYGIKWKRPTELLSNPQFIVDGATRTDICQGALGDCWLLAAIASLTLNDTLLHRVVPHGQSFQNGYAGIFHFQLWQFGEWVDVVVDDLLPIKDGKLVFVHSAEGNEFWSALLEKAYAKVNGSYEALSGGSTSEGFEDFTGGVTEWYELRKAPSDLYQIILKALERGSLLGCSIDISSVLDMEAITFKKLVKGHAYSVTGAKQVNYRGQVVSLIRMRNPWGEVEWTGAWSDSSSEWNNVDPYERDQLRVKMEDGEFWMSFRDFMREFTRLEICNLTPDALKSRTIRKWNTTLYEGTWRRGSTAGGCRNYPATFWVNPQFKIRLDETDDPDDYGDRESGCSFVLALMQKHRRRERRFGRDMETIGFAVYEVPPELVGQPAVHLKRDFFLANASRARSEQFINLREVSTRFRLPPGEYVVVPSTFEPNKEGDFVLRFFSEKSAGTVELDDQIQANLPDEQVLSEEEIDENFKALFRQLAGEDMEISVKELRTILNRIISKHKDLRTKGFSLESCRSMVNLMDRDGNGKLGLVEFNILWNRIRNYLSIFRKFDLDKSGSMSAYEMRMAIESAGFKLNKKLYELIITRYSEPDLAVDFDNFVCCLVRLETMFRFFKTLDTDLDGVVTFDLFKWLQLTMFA
T2 sequence (P04632 1-268 partner): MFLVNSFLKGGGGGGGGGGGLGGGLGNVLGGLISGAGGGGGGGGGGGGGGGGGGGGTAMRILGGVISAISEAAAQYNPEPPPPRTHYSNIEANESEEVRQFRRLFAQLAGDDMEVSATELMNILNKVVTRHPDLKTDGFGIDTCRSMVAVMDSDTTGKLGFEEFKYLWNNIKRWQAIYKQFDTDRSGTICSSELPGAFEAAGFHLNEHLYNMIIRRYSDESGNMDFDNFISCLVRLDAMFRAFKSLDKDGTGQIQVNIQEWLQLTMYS

papain = target: T3, papain (Carica papaya, UniProt P00784); assay: Papain inhibition assay; type: biochemical; conditions: for inhibition at 1 µM: read-out: Papain % Inhibition at 1 μM; for Papain % Inhibition at 1 μM: 1 μM compound, three replicates
T3 sequence (P00784 134-345): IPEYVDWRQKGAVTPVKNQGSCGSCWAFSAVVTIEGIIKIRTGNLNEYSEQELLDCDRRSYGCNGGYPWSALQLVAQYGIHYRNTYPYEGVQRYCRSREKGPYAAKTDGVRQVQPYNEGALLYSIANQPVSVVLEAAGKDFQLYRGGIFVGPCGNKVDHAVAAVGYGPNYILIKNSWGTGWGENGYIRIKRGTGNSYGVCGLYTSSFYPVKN

[2] = human Phase 1, even at the highest doses; cited from earlier work
[3] = five Phase 1 study arms, including aged subjects; cited from earlier work

SMILES | inhibition at 1 µM (human calpain-1) [%] | CatB % Inhibition at 1 μM (human cathepsin B) [%] | CatK % Inhibition at 1 μM (human cathepsin K) [%] | Calpain-1 % Inhibition at 1 μM (human calpain-1) [%] | Papain % Inhibition at 1 μM (papain) [%] | also measured
CCOC(=O)[C@H]1O[C@@H]1C(=O)N[C@@H](CC(C)C)C(=O)NCCC(C)C [Compound E-64d] | – | – | – | – | – | Memory restoration in STPA, in words [1]: restore memory
CC(C)(F)C[C@H](N[C@@H](c1ccc(-c2ccc(S(C)(=O)=O)cc2)cc1)C(F)(F)F)C(=O)NC1(C#N)CC1 [odanacatib] | 7.1 | – | – | – | – | inhibition at 1 µM (human cathepsin B): 57.2%; inhibition at 1 µM (human cathepsin K): 99.8%; inhibition at 1 µM (papain): 14.7%
CCC(NC(=O)[C@H](CC(C)C)NC(=O)OCc1ccccc1)C(=O)C(=O)NCCCN1CCOCC1 (stereo partly shown) [AK-295] | – | 18.0 | 100 | 100 | 18.7 | Cathepsin K inhibition in words (human cathepsin K): potent inhibitor of cathepsin K
O=C(NCc1ccc(F)cc1)C(=O)[C@@H](Cc1ccccc1)NC(=O)[C@H]1CCC(=O)N1Cc1ccccc1 [Compound 1g, (R)-1-benzyl-N-((R)-4-((4-fluorobenzyl)amino)-3,4-dioxo-1-phenylbutan-2-yl)-5-oxopyrrolidine-2-carboxamide] | 31.8 | – | – | – | – | Calpain-1 potency in words (human calpain-1): greatly reduced potency
O=C(NCc1ccc(F)cc1)C(=O)[C@H](Cc1ccccc1)NC(=O)[C@H]1CCC(=O)N1Cc1ccccc1 [Compound 1c, (R)-1-benzyl-N-((S)-4-((4-fluorobenzyl)amino)-3,4-dioxo-1-phenylbutan-2-yl)-5-oxopyrrolidine-2-carboxamide] | 98.1 | – | – | – | – | inhibition at 1 µM (human cathepsin B): 11.4%; inhibition at 1 µM (human cathepsin K): 13.5%; IC50 (human calpain-1): 78 ± 10 nM; Memory restoration in STPA, in words [1]: restored cognitive function; also recorded: restored memory; inhibition at 1 µM (papain): 15.2%
CC(C)CCNC(=O)[C@H](CC(C)C)NC(=O)[C@H]1O[C@@H]1C(=O)O [Compound E-64c] | – | 99.3 | 100 | 86.0 | 97.6 | –
CCCNC(=O)[C@H]1O[C@@H]1C(=O)N[C@H](C(=O)N1CCC[C@H]1C(=O)O)[C@@H](C)CC [CA-074] | – | 100 | 70.5 | 4.72 | 16.8 | –
O=C(NC1CC1)C(=O)C(Cc1ccccc1)NC(=O)[C@H]1CCC(=O)N1Cc1ccccc1 (stereo partly shown) [ABT-957, alicapistat] | – | – | – | – | – | Measured CSF concentrations [2]: 9 to 21 nM; Treatment-associated adverse events [3]: no treatment-associated adverse events were identified
